High-throughput results from PubChem BioAssay.
pCIP destab = lowers stability of the mouse p/CIP coactivator protein; F442A p/CIP-EGFP cells, EGFP fluorescence, 16 h; decrease of EGFP signal, % at 10 µM; actives 0.01% (n = 290,000); AID 1984;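 active = EGFP signal decrease of at least 30% at 10 µM or well 3 SD below plate mean, unless failing retest; inactive = the rest, including hits failing retest or dose response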
GPR7 antag = human neuropeptides B/W receptor 1 antagonism | P48145 | GPR7-expressing cells, fluorescence antagonist assay | inhibition, % at 4.4 µM | actives 1.1% (n = 290,000); in the data active = inhibition above about 16%, passing the limit was not always enough;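 also: cells stimulated with the agonist NPW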
Target sequence (P48145 whole entry, looked up): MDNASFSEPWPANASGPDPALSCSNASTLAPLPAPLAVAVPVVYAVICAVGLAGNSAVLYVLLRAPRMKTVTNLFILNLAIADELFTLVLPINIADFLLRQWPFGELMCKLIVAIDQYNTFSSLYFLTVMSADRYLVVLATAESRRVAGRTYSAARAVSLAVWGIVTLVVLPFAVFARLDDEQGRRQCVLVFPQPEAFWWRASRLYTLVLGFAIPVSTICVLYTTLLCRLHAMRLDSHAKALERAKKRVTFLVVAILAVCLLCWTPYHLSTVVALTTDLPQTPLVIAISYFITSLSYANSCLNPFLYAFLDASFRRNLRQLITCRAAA
NS3 helicase inh = inhibitors of Hepatitis C virus NS3 helicase | NS3 helicase DNA unwinding, Cy5 molecular beacon fluorescence | actives 0.56% (n = 290,000) | inhibition, % at 10.9 µM;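 active = inhibition above the mean of all tested compounds plus 3 SD, set per campaign, cut at about 35% in these data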
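Compound dosing – single dose, 10.9 µM nominal final, DMSO 0.8% final · System – NS3 helicase fragment of HCV · Buffer or medium – MOPS pH 6.5, MgCl2, DTT, Tween20, BSA · Signal – Cy5 beacon fluorescence read at start and 1 h · Also added – annealed dual-labelled DNA beacon duplex, ATP-started · Schedule – 1 h at 25 °C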
HCV core dimer = blocks dimerization of HCV core protein; actives 0.33% (n = 300,000); inhibition, % at 5 µM; TR-FRET GST/Flag-core106 dimerization, 1536-well;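 active = inhibition above the mean of all tested compounds plus 3 SD, set per screening campaign, cut at about 45% in these data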
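Assay system: tagged HCV core106 pair (GST and Flag); medium: KF-containing HEPES buffer, pH 7.45, DTT, CHAPS, BSA; also added: Eu donor and XL665 acceptor anti-tag antibodies; dosing: 5 µM single dose; timing: compound-protein-antibody incubation 4 h at 22.5 °C; signal: TR-FRET 671 and 617 nm emission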
FID counter = counter-screen for HCV NS3 helicase inhibitors: DNA intercalator displacement | DNA fluorescent intercalator displacement, fluorescence | inhibition, % at 7.9 µM | actives 0.17% (n = 290,000); in the data active = inhibition above about 37%;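 also: higher means more ethidium bromide displaced from hairpin DNA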
A number is an active result; 0 = inactive; - = not tested or not shown. Hits are enriched below; roughly 1.9% of the tested compounds scored in any of these assays.

SMILES	pCIP destab	GPR7 antag	NS3 helicase inh	HCV core dimer	FID counter
N#CC(C#N)=Cc1c(N2CCN(c3ccccc3)CC2)nc2ccccn2c1=O	0	0	0	0	0
COc1ccc(CCNC(=O)C2CCCN(S(=O)(=O)c3ccc(F)cc3)C2)cc1OC (configuration not stated)	0	0	0	0	0
CCn1cc(C(=O)NCCN(C)C)c(=O)c2cc(F)c(N3CCN(C)CC3)cc21	0	0	0	0	56.2
CCSc1ncnc2c1sc1nc(-c3ccco3)c3c(c12)CC(C)(C)OC3	0	0	0	65.3	0
C=CCSC1=N/C(=C\c2ccc3c(c2)OCO3)C(=O)S1	0	0	0	0	0
O=C1Nc2ccccc2C12Nc1ccccc1-c1nc3ccccc3n12 (configuration not stated)	0	21	0	0	0
CCOC(=O)Cn1c(=O)oc2cc(S(=O)(=O)NC3CCCCC3)ccc21	0	0	0	0	0
CC(C)(C)OC(=O)N1CCC(CNC(=O)c2cccs2)CC1	0	0	0	0	0
COc1ccc(/C=C/C(=O)c2cc(F)ccc2OC(=O)c2ccccc2OC)cc1OC	0	16.5	0	-	0
Cc1cc(C(c2ccc(O)cc2)c2cc(C)c(O)cc2C)c(C)cc1O	0	58.1	0	0	0
N#Cc1c(Cl)nsc1NC(=O)c1ccccc1	0	0	0	0	0
CCCn1c(CCC(=O)O)ccc1-c1ccc(OC)cc1	0	0	0	46	0
Cc1cccc(-n2nc3c(c2NC(=O)c2ccc4c(c2)OCO4)CS(=O)(=O)C3)c1C	0	0	0	0	0
O=C(CC1S/C(=N/N=C/c2c[nH]c3ccccc23)NC1=O)Nc1ccccc1 (configuration not stated)	0	18.0	0	0	0
NC(=S)N1OC[C@@H]2COc3ccc4ccccc4c3[C@@H]21	0	16	0	0	0
CC(=O)c1ccc(NC(=O)CN2C(=O)/C(=C/C=C/c3ccccc3)SC2=S)cc1	0	0	0	65	0
CN(C)CCCN(CCCN(C)C)C(=S)Nc1ccc(S(=O)(=O)N2CCOCC2)cc1	0	0	0	0	37
O=C(Cn1cnc2scc(-c3cccc([N+](=O)[O-])c3)c2c1=O)NCc1ccco1	0	0	0	64	0
COc1ccc(NC(=O)CN(C)C(=O)CCCSc2nc3ccccc3[nH]2)cc1	-	-	-	0	-
CCN1CCN(C(=O)c2ccc3c(c2)N(Cc2ccccc2F)C(=O)c2ccccc2S3(=O)=O)CC1	0	0	0	0	0
O=C(N/N=C/c1cc(Br)cc(Br)c1O)c1ccncc1	0	0	0	0	0
CCOC(=O)c1c(-c2ccccc2)c2cc(OC)ccc2n1CCCN(C)C	0	0	0	0	0
COc1ccc(-c2noc(C3CCCN(C(=O)c4ccccc4)C3)n2)cc1 (configuration not stated)	0	0	0	0	0
CCc1ccc(NC(=O)c2ccc(NC(=O)C3CCCO3)cc2)cc1 (configuration not stated)	0	0	0	0	0
O=C(Nc1ccc(Br)cc1Cl)c1cnccn1	0	0	0	68.1	0
SMILES	pCIP destab	GPR7 antag	NS3 helicase inh	HCV core dimer	FID counter
COc1ccccc1/C=C(/CC(=O)NCc1ccccc1)c1nc2ccccc2s1	0	0	0	48.6	0
O=C1CC(/C=C/c2ccco2)=Nc2ccccc2N1	0	0	0	57.5	0
CC(=O)c1ccc(C(=O)N2CCCC(CCC(=O)N(C)CCc3ccccn3)C2)s1 (configuration not stated)	0	0	0	0	0
COc1cccc(-c2nnc3sc(-c4ccccc4)nn23)c1	0	0	0	0	0
CCOc1cc(C2C3=C(CC(C)(C)CC3=O)OC3=C2C(=O)CC(C)(C)C3)cc([N+](=O)[O-])c1O	0	0	0	0	0
CNC(=O)Nc1cc(NC(=O)NC)cc(C(F)(F)F)c1	0	0	0	0	0
CCOC(=O)c1cnc2c(CC)cccc2c1NCCCN1CCOCC1	0	0	0	0	52
CCNC(=O)CSc1ncnc2sccc12	0	0	0	58	0
CCOc1ccc(-n2c(C)cc(C(=O)NS(=O)(=O)c3ccc(C)cc3)c2C)cc1	0	0	0	0	0
CCOc1cc(/C=C2\C(=O)N(c3cccc(C(=O)O)c3)N=C2C(F)(F)F)ccc1OCC(=O)Nc1ccccc1OC	0	0	0	0	43.3
N#Cc1c(N2CCCC2)ccc(Br)c1Cl	0	17.3	0	0	0
N#Cc1c(-c2ccc(Cl)cc2)cc(-c2cccs2)nc1SCC(=O)O	0	0	0	0	0
OCC[C@@H]1C[C@H](O)[C@@H](O)[C@]2(CCCc3ccccc3O2)O1	0	0	0	0	0
O=C(CNC(=O)c1ccc(Cl)c([N+](=O)[O-])c1)OC1CCCCC1=O (configuration not stated)	-	-	-	0	-
COc1ccc(C[C@H]2CN3C(=NC[C@H]3C)N2CCNC(=O)c2ccc(C)c(Br)c2)cc1	0	0	0	0	39.9
N=c1occ(C(=O)c2cc(F)ccc2O)cc1C(=O)NC1CCCCC1	0	0	0	0	0
COc1cccc(OC)c1-c1nn2c(-c3cc(-c4ccccc4)n[nH]3)nnc2s1	0	0	0	54	0
N#C/C(=C/c1cn(-c2ccccc2)nc1-c1cccc(S(=O)(=O)N2CCOCC2)c1)C(=O)NCc1ccco1	0	0	0	0	0
NC(=O)c1ccc(NC(=O)CN2CCN(c3ccccc3)CC2)cc1	0	0	0	0	0
COc1ccc(NC(=O)CN2CCC(NC(=O)c3ccco3)CC2)c([N+](=O)[O-])c1	0	0	0	0	0
O=C(Nc1ccccc1-c1ccccc1)c1ccccc1	0	0	0	0	0
COc1ccc(-c2n[nH]c(=S)n2-c2ccc(Br)cc2)cc1OC	0	0	0	0	0
COc1ccc(-n2c(-c3cccc(OC)c3)nc(=S)c3c2CCCC3)cc1	0	0	0	66.5	0
COC(=O)C1(CC2CC(c3ccncc3)=NO2)CCN(C(=O)OC(C)(C)C)CC1 (configuration not stated)	-	-	-	0	-
Cc1sc(NC(=O)c2sc3nc4c(C)cccc4cc3c2N)c(C#N)c1C	0	0	0	47.1	0
CCN1/C(=C/c2ccc3cccc(C)c3[n+]2CC)Sc2ccccc21	0	33.9	0	0	0
O=C(Cn1cc[n+](Cc2ccccc2)c1)c1ccc([N+](=O)[O-])cc1	0	0	0	0	44
COc1cc(NC(=O)CSc2nnc3c(n2)[nH]c2ccc(S(=O)(=O)NC(C)C)cc23)cc(OC)c1OC	0	0	0	0	0
COc1cc(NC(=O)CN2CCN(c3ccccc3)CC2)c(C)cc1[N+](=O)[O-]	0	0	0	0	0
